Reference: ChEMBL document CHEMBL1140039, “Aglycone exploration of C-arylglucoside inhibitors of renal sodium-dependent glucose transporter SGLT2” (Bioorg Med Chem Lett, 2008)

Key:
[1] = molecular target: T1, Sodium/glucose cotransporter 2 (Homo sapiens, UniProt P31639); experiment: Inhibition of human SGLT2 expressed in Xenopus oocyte assessed as [14C]alpha-methyl glucopyranoside uptake
T1 sequence (P31639 whole entry): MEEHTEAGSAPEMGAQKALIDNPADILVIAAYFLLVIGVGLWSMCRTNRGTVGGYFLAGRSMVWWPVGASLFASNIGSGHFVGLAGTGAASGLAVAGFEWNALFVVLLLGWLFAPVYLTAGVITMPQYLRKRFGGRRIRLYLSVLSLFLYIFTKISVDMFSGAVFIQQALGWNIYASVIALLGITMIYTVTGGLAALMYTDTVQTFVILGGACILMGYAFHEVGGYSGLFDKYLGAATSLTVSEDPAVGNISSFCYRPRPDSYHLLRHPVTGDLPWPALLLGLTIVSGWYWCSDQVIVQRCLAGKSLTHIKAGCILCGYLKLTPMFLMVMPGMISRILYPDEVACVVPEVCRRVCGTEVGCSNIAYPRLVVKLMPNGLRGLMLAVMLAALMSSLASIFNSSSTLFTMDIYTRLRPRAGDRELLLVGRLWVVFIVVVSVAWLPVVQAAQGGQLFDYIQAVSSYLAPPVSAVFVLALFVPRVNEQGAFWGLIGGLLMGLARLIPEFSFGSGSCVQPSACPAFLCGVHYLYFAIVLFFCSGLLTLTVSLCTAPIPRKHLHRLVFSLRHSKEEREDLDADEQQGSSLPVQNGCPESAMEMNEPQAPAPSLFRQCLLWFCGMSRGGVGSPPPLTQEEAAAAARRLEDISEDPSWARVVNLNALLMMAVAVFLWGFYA

[2] = species on record: Homo sapiens; experiment: Selectivity for human SGLT2 over human SGLT1 expressed in Xenopus oocyte
[3] = test system: Liver microsomes; experiment: Metabolic stability in Sprague-Dawley rat liver microsomes at 10 uM
[4] = test system: Mus musculus; experiment: Effect on glucose concentration in Swiss Webster mouse urine at 0.3 mg/kg, iv; type: ADME, organism-based; parameters: dose 0.3 mg/kg, route intravenous; settings: in vivo
Summary of the method: (§1)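 Fasted male rats or mice were anesthetized with i.p. ketamine:xylazine (.001 mL/g), and the bladder was cannulated via an abdominal incision. Drug was given intravenously. Urine was collected over 60 min in 10-min intervals and assayed for glucose concentration.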

[5] = test system: Rattus norvegicus; experiment: Effect on glucose concentration in Sprague-Dawley rat urine at 1 mg/kg, iv; type: ADME, organism-based; parameters: dose 1 mg/kg, route intravenous; settings: in vivo; summary of the method: as §1

Row | SMILES | EC50 [1] [nM] | Selectivity ratio [2] | Stability [3] | urinary glucose [4] [mg/dL] | urinary glucose [5] [mg/dL]
1 | Cc1cc(O)c(C(=O)CCc2ccc3occc3c2)c(O[C@@H]2O[C@H](CO)[C@@H](O)[C@H](O)[C@H]2O)c1 | 50 | 4 |  |  | 
2 | Cc1ccc(Cc2cccc([C@@H]3O[C@H](CO)[C@@H](O)[C@H](O)[C@H]3O)c2)cc1 |  |  | Stable | 600 | 230
